Data: ChEMBL document CHEMBL1144067, “Cancer chemopreventive agents (antitumor-promoters) from Ajuga decumbens” (J Nat Prod, 1999)

Columns and labels:
[1] = Cytotoxicity against human Raji cells assessed as cell viability at 500 molar ratio after 48 hrs; format: cell-based; details: read-out: Activity
How it was run: (§1)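 Raji cells (EBV genome-carrying, Burkitt's lymphoma-derived) grown in RPMI-1640 and incubated 48 h at 37 °C with 4 mmol n-butyric acid, 32 pmol TPA (20 ng/mL) and test agent at 10–1000 mol ratio/TPA (0.32–32 nmol). Viability given as percentage of Raji cells; n = 3, ±S.D.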

[2] = Cytotoxicity against human Raji cells assessed as cell viability at 1000 molar ratio after 48 hrs; format: cell-based; details: read-out: Activity; how it was run: as §1
Mus musculus [3] = test: Inhibition of DMBA-induced/TPA-promoted carcinogenesis in mouse assessed as number of mouse bearing papillomas at 85 nmol administered twice weekly after 1 week of initiation for 10 weeks; format: functional; design: scale not given: the % may be the effect or the level left
How it was run: (§2)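 Female SPF ICR mice, 6 weeks old, 15 per group, backs shaved; single topical DMBA initiation (100 μg, 390 nmol) in 0.1 mL acetone. From 1 week after, promotion with TPA 1.7 nmol twice weekly, plus 85 nmol test agent. Papilloma incidence and number per mouse monitored weekly for 20 weeks.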

[4] = Cytotoxicity against human Raji cells assessed as cell viability at 100 molar ratio after 48 hrs; format: cell-based; details: read-out: Activity; how it was run: as §1
Mus musculus [5] = test: Inhibition of DMBA-induced/TPA-promoted carcinogenesis in mouse assessed as number of mouse bearing papillomas at 85 nmol administered twice weekly after 1 week of initiation for 17 weeks; format: functional; design: scale not given: the % may be the effect or the level left; how it was run: as §2
[6] = Cytotoxicity against human Raji cells assessed as cell viability at 10 molar ratio after 48 hrs; format: cell-based; details: read-out: Activity; how it was run: as §1
Mus musculus [7] = test: Inhibition of DMBA-induced/TPA-promoted carcinogenesis in mouse assessed as number of skin papillomas per mouse at 85 nmol administered twice weekly after 1 week of initiation for 20 weeks; format: functional; how it was run: as §2
Mus musculus [8] = test: Inhibition of DMBA-induced/TPA-promoted carcinogenesis in mouse assessed as number of skin papillomas per mouse at 85 nmol administered twice weekly after 1 week of initiation for 10 weeks; format: functional; how it was run: as §2
Raji [9] = test: Inhibition of 12-O-tetradecanoylphorbol-13-acetate induced EBV-early antigen activation in human Raji cells at 100 molar ratio relative to control; format: cell-based; details: human gammaherpesvirus 4
How it was run: (§3)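 Raji cells in RPMI-1640 treated 48 h at 37 °C with n-butyric acid (4 mmol), TPA (32 pmol = 20 ng/mL) and test agent at 10, 100, 500 or 1000 mol ratio/TPA (0.32–32 nmol). EA-positive cells in smears detected by indirect immunofluorescence; induction expressed relative to TPA positive control (100%), n = 3, ±S.D.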

Raji [10] = test: Inhibition of 12-O-tetradecanoylphorbol-13-acetate induced EBV-early antigen activation in human Raji cells at 10 molar ratio relative to control; format: cell-based; details: human gammaherpesvirus 4; how it was run: as §3
Raji [11] = test: Inhibition of 12-O-tetradecanoylphorbol-13-acetate induced EBV-early antigen activation in human Raji cells at 500 molar ratio relative to control; format: cell-based; details: human gammaherpesvirus 4; how it was run: as §3
Raji [12] = test: Inhibition of 12-O-tetradecanoylphorbol-13-acetate induced EBV-early antigen activation in human Raji cells at 1000 molar ratio relative to control; format: cell-based; details: human gammaherpesvirus 4; how it was run: as §3
Mus musculus [13] = test: Inhibition of DMBA-induced/TPA-promoted carcinogenesis in mouse assessed as number of mouse bearing papillomas at 85 nmol administered twice weekly after 1 week of initiation for 8 weeks; format: functional; design: scale not given: the % may be the effect or the level left; how it was run: as §2
Mus musculus [14] = test: Inhibition of 4NQO-induced/glycerol-promoted carcinogenesis in mouse assessed number of mouse with pulmonary tumors at 2.54 mg/week administered twice weekly after 5 weeks of initiation for 22 weeks; format: functional; design: scale not given: the % may be the effect or the level left
How it was run: (§4)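 Female SPF ICR mice (6 weeks old), 15 per group. Initiation by single s.c. injection of 0.3 mg 4NQO in olive oil–cholesterol (20:1); promotion with 8% glycerol in drinking water ad libitum, test agent given at 0.0025% or 0.005%. Killed by cervical dislocation after 22-week promotion; pulmonary tumors counted per lobe under dissecting microscope. Student's t-test vs 4NQO + glycerol group.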

Mus musculus [15] = test: Inhibition of 4NQO-induced/glycerol-promoted carcinogenesis in mouse assessed number of pulmonary tumors per mouse at 2.54 mg/week administered twice weekly after 5 weeks of initiation for 22 weeks; format: functional; how it was run: as §4
Mus musculus [16] = test: Inhibition of 4NQO-induced/glycerol-promoted carcinogenesis in mouse assessed number of pulmonary tumors per mouse at 1.27 mg/week administered twice weekly after 5 weeks of initiation for 22 weeks; format: functional; how it was run: as §4
Mus musculus [17] = test: Toxicity in 4NQO-induced/glycerol-promoted carcinogenesis mouse model assessed change in body weight at 1.27 mg/week administered twice weekly after 5 weeks of initiation for 22 weeks; format: organism-based; details: in vivo
How it was run: (§5)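 Female ICR mice in the 4NQO (0.3 mg s.c.)-initiated, 8% glycerol drinking-water-promoted lung model, 15 per group, test agent at 0.0025% or 0.005%. Body weight recorded at end of the 22-week promotion period.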

Mus musculus [18] = test: Inhibition of 4NQO-induced/glycerol-promoted carcinogenesis in mouse assessed number of mouse with pulmonary tumors at 1.27 mg/week administered twice weekly after 5 weeks of initiation for 22 weeks; format: functional; design: scale not given: the % may be the effect or the level left; how it was run: as §4
Mus musculus [19] = test: Toxicity in 4NQO-induced/glycerol-promoted carcinogenesis mouse model assessed change in body weight at 2.54 mg/week administered twice weekly after 5 weeks of initiation for 22 weeks; format: organism-based; details: in vivo; how it was run: as §5

| Structure (SMILES) | viability at 48 h, 500 molar ratio [1] | viability at 48 h, 1000 molar ratio [2] | Activity (Mus musculus [3]) | viability at 48 h, 100 molar ratio [4] | Activity (Mus musculus [5]) | viability at 48 h, 10 molar ratio [6] | Activity (Mus musculus [7]) | Activity (Mus musculus [8]) | EBV-EA induction remaining (% of TPA control) (Raji [9]) | EBV-EA activation relative to TPA control (Raji [10]) | EBV-EA induction remaining (% of TPA control) (Raji [11]) | EBV-EA induction remaining (% of TPA control) (Raji [12]) | Activity (Mus musculus [13]) | Activity (Mus musculus [14]) | Activity (Mus musculus [15]) | Activity (Mus musculus [16]) | Activity (Mus musculus [17]) | Activity (Mus musculus [18]) | Activity (Mus musculus [19]) |
| --- | --- | --- | --- | --- | --- | --- | --- | --- | --- | --- | --- | --- | --- | --- | --- | --- | --- | --- | --- |
| C[C@@H]1C(=O)O[C@H](C)[C@H]1C[C@@H](O)[C@](C)(O)[C@H]1CC[C@@]2(O)C3=CC(=O)[C@@H]4C[C@@H](O)[C@@H](O)C[C@]4(C)[C@H]3CC[C@]12C [CYASTERONE] | > 80% | 70% | 60% | > 80% | 80% | > 80% | 7 | 2.5 | 75.2% | 94.6% | 36.2% | 0% | 43% | – | – | – | – | – | – |
| CC(C)(O)CC[C@@H](O)[C@@](C)(O)[C@H]1CC[C@@]2(O)C3=CC(=O)[C@@H]4C[C@@H](O)[C@@H](O)C[C@]4(C)[C@H]3CC[C@]12C | > 80% | 70% | – | > 80% | – | > 80% | – | – | 90.1% | 100% | 73.7% | 0% | – | – | – | – | – | – | – |
| CCC1=C(C)C(=O)O[C@@H]([C@](C)(O)[C@H]2CC[C@@]3(O)C4=CC(=O)[C@@H]5C[C@@H](O)[C@@H](O)C[C@]5(C)[C@H]4CC[C@]23C)C1 | > 80% | 60% | – | > 80% | – | > 80% | – | – | 81% | 100% | 58.2% | 17.5% | – | – | – | – | – | – | – |
| CC(=O)O[C@@]1(C)C[C@@H](O)[C@]2(O)C=CO[C@@H](O[C@@H]3O[C@H](CO)[C@@H](O)[C@H](O)[C@H]3O)[C@@H]21 | > 80% | – | 20% | > 80% | 80% | > 80% | 6 | 2 | 62.6% | 89.5% | 19.9% | 0% | 10% | 46.6% | 0.9 | 1.1 | Non-toxic | 53.3% | Non-toxic |
| CC(=O)OC[C@@]12[C@@H](OC(C)=O)C[C@@H](C)[C@](C)(C[C@H](OC(C)=O)C3=CC(=O)OC3)[C@H]1[C@H](OC(C)=O)CC[C@]21CO1 [AJUGAPANTIN A] | > 80% | 70% | – | > 80% | – | > 80% | – | – | 79.2% | 100% | 54.7% | 10.6% | – | – | – | – | – | – | – |
| CC1(C)[C@@H](O)CC[C@]2(C)[C@H]3C(=O)C=C4[C@@H]5C[C@@](C)(C(=O)O)CC[C@]5(C)CC[C@@]4(C)[C@]3(C)CC[C@@H]12 [ENOXOLONE] | – | – | – | – | – | – | 9 | 4 | – | – | – | – | – | – | – | – | – | – | – |
| C[C@@H]1C(=O)O[C@H](C)[C@H]1C[C@@H](O)[C@](C)(O)[C@H]1CC[C@@]2(O)C3=CC(=O)[C@]4(O)C[C@@H](O)[C@@H](O)C[C@]4(C)[C@H]3CC[C@]12C | > 80% | 70% | – | > 80% | – | > 80% | – | – | 80.2% | 100% | 51.9% | 0% | – | – | – | – | – | – | – |
| C/C=C(/C)C(=O)O[C@@H](C[C@@]1(C)[C@H](C)C[C@H](OC(C)=O)[C@]2(COC(C)=O)[C@@H]1[C@H](OC(=O)/C(C)=C\C)CC[C@]21CO1)C1=CC(=O)OC1 | > 80% | 70% | – | > 80% | – | > 80% | – | – | 71.5% | 100% | 47.2% | 18.4% | – | – | – | – | – | – | – |
| O=c1cc(-c2ccc(O)cc2)oc2cc(O)cc(O)c12 [APIGENIN] | > 80% | 50% | – | > 80% | – | > 80% | – | – | 83.7% | 100% | 65.9% | 31.5% | – | – | – | – | – | – | – |
